According to ChEMBL document CHEMBL5325390, “1,2,4-Triazole-3-thione analogues with an arylakyl group at position 4 as metallo-β-lactamase inhibitors” (Bioorg Med Chem, 2022):
Activity calls are given as the source filed them. The calls are words filed in the database; no cut-off is given here.

How the values were obtained:
[1] = molecular target: Beta-lactamase VIM-1 (Bacteria, UniProt Q8GDC1); assay: Binding affinity to VIM-1 (unknown origin) expressed in Escherichia coli BL21(DE3) assessed as inhibition constant by measuring rate of substrate hydrolysis by UV-Vis spectrophotometric analysis
Summary of the method: (§1)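 Purified MBL (1–70 nM) with 150 µM imipenem or meropenem as reporter substrate, 50 mM HEPES pH 7.5, 30 °C. Hydrolysis followed by absorbance at 300 nm without and with inhibitor (0.5 µM–1 mM). Ki from the slope of v0/vi vs [I] under a competitive model, or from Dixon plots varying inhibitor and substrate. […] Triplicate, mean ± SD.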

[2] = Binding affinity to VIM-2 (unknown origin) expressed in Escherichia coli BL21(DE3) assessed as inhibition constant by measuring rate of substrate hydrolysis by UV-Vis spectrophotometric analysis; summary of the method: as §1
[3] = Binding affinity to VIM-4 (unknown origin) expressed in Escherichia coli BL21(DE3) assessed as inhibition constant by measuring rate of substrate hydrolysis by UV-Vis spectrophotometric analysis; summary of the method: as §1
[4] = molecular target: Metallo-beta-lactamase type 2 (Bacteria) (UniProt C7C422); assay: Inhibition of NDM1 (unknown origin) expressed in Escherichia coli BL21(DE3) assessed as substrate hydrolysis at 100 uM by UV-Vis spectrophotometric analysis relative to control
Summary of the method: (§2)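 Single-point screen at 100 or 200 µM inhibitor against purified MBL (1–70 nM) with 150 µM imipenem or meropenem reporter substrate, 50 mM HEPES pH 7.5, 30 °C. Initial hydrolysis rate read by absorbance at 300 nm and compared with the uninhibited reaction. Triplicate.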

[5] = system: Klebsiella pneumoniae; assay: Antimicrobial synergistic activity against blaVIM-1-producing multidrug-resistant Klebsiella pneumoniae 7023 clinical isolate assessed as meropenem MIC at 32 ug/ml by CLSI based broth microdilution method (reference value: 16 ug/ml); format: functional; conditions: dose 32 µg/ml
[6] = system: Klebsiella pneumoniae; assay: Antimicrobial synergistic activity against blaVIM-4-producing multidrug-resistant Klebsiella pneumoniae VA416/02 clinical isolate assessed as meropenem MIC at 32 ug/ml by CLSI based broth microdilution method (reference value: 16 ug/ml); format: functional; conditions: dose 32 µg/ml
[7] = system: Escherichia coli; assay: Synergistic antimicrobial activity against blaNDM-1-producing multidrug-resistant Escherichia coli SI-004M clinical isolate assessed as meropenem MIC at 32 ug/ml by CLSI based microdilution method (reference value: 64 ug/ml); format: functional; conditions: dose 32 µg/ml
[8] = system: metallo-β-lactamase L1 (Stenotrophomonas maltophilia); assay: Inhibition of L1 (unknown origin) expressed in Escherichia coli BL21(DE3) assessed as substrate hydrolysis at 100 uM by UV-Vis spectrophotometric analysis relative to control
[9] = system: metallo-β-lactamase IMP-1 (Pseudomonas aeruginosa); assay: Inhibition of IMP1 (unknown origin) expressed in Escherichia coli BL21(DE3) assessed as substrate hydrolysis at 100 uM by UV-Vis spectrophotometric analysis relative to control
[10] = molecular target: Beta-lactamase VIM-1 (Bacteria) (UniProt Q8GDC1); assay: Inhibition of VIM-1 (unknown origin) expressed in Escherichia coli BL21(DE3) assessed as substrate hydrolysis at 100 uM by UV-Vis spectrophotometric analysis relative to control; summary of the method: as §2
[11] = system: metallo-β-lactamase VIM-2 (Pseudomonas aeruginosa); assay: Inhibition of VIM-2 (unknown origin) expressed in Escherichia coli BL21(DE3) assessed as substrate hydrolysis at 100 uM by UV-Vis spectrophotometric analysis relative to control
[12] = system: metallo-β-lactamase VIM-4 (Pseudomonas aeruginosa); assay: Inhibition of VIM-4 (unknown origin) expressed in Escherichia coli BL21(DE3) assessed as substrate hydrolysis at 100 uM by UV-Vis spectrophotometric analysis relative to control
[13] = molecular target: T1, Angiotensin-converting enzyme (Oryctolagus cuniculus) (UniProt P12822); assay: Inhibition of rabbit lung angiotensin-converting enzyme at 100 uM using Abz-Gly-Phe-(NO2)-Pro as substrate by fluorescence based microplate reader analysis relative to control; format: tissue-based
T1 sequence (whole entry): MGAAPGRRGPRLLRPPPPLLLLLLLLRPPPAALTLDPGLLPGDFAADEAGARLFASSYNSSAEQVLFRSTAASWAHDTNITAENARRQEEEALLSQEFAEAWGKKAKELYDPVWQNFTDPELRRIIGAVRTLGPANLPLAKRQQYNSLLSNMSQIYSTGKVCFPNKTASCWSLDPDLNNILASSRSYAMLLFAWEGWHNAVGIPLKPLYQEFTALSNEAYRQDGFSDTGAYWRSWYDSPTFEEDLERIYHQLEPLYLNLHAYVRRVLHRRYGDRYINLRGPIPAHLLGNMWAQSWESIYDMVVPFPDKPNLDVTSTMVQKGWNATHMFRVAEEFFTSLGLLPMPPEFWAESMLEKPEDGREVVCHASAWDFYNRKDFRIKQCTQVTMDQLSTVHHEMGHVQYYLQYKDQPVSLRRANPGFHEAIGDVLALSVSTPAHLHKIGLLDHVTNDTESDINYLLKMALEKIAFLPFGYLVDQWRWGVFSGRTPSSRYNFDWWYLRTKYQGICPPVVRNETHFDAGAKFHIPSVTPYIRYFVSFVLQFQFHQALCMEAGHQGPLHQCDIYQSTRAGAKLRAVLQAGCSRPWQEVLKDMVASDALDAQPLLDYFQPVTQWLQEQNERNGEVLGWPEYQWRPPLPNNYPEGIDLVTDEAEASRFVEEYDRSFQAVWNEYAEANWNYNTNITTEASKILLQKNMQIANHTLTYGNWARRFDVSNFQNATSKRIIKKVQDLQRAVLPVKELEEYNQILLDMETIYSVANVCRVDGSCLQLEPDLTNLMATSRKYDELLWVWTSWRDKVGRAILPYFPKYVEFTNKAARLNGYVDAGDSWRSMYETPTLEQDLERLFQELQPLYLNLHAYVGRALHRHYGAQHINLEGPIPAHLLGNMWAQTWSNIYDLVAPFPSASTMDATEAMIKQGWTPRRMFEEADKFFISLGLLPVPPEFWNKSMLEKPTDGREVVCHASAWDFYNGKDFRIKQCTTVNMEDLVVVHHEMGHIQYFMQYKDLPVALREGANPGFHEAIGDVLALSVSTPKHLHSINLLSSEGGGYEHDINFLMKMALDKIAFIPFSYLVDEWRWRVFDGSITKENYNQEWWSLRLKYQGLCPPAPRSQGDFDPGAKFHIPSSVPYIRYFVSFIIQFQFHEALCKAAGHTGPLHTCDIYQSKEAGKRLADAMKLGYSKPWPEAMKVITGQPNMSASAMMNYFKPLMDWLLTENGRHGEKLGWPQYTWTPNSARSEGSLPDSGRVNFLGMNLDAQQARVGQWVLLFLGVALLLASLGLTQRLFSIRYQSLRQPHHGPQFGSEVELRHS
Summary of the method: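 Rabbit lung ACE, 1.5 mU per well, in 150 mM Tris, 750 mM NaCl, pH 8.3, with Abz-Gly-Phe(NO2)-Pro substrate. Blank-corrected fluorescence of released Abz-Gly-OH (ex 316, em 413 nm) followed up to 90 min. Test compounds at 100 µM; captopril control at 100 nM. Inhibition % = 100 − (vi/v0 × 100).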

[14] = molecular target: Metallo-beta-lactamase type 2 (Bacteria) (UniProt C7C422); assay: Inhibition of NDM1 (unknown origin) expressed in Escherichia coli BL21(DE3) assessed as substrate hydrolysis at 200 uM by UV-Vis spectrophotometric analysis relative to control; summary of the method: as §2
[15] = system: metallo-β-lactamase IMP-1 (Pseudomonas aeruginosa); assay: Inhibition of IMP1 (unknown origin) expressed in Escherichia coli BL21(DE3) assessed as substrate hydrolysis at 200 uM by UV-Vis spectrophotometric analysis relative to control
[16] = system: metallo-β-lactamase VIM-2 (Pseudomonas aeruginosa); assay: Inhibition of VIM-2 (unknown origin) expressed in Escherichia coli BL21(DE3) assessed as substrate hydrolysis at 200 uM by UV-Vis spectrophotometric analysis relative to control
[17] = system: metallo-β-lactamase VIM-4 (Pseudomonas aeruginosa); assay: Inhibition of VIM-4 (unknown origin) expressed in Escherichia coli BL21(DE3) assessed as substrate hydrolysis at 200 uM by UV-Vis spectrophotometric analysis relative to control
[18] = Binding affinity to IMP1 (unknown origin) expressed in Escherichia coli BL21(DE3) assessed as inhibition constant by measuring rate of substrate hydrolysis by UV-Vis spectrophotometric analysis; conditions: read-out: Ki; summary of the method: as §1

Metallo-beta-lactamase type 2 (Bacteria), sequence (C7C422 whole entry): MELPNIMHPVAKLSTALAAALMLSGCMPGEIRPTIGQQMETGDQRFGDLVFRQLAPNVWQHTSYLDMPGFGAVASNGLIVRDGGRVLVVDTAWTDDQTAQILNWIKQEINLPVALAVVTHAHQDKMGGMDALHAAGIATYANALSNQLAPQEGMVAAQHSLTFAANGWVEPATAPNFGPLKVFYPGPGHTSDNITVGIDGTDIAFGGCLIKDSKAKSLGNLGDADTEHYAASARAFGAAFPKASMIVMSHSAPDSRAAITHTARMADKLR

Structure (SMILES)	Ki [1]	Ki [2]	Ki [3]	inhibition [4]	MIC [5]	MIC [6]	MIC [7]	inhibition [8]	inhibition [9]	inhibition [10]	inhibition [11]	inhibition [12]	inhibition [13]	inhibition [14]	inhibition [15]	inhibition [16]	inhibition [17]	Ki [18]
O=C(O)c1ccc(Cn2c(-c3ccccc3)n[nH]c2=S)cc1	3600 nM	2700 nM	1100 nM	< 30%	4 µg/mL	2 µg/mL	64 µg/mL	45%	< 30%									
O=C(O)Cc1ccccc1Cn1c(-c2ccccc2)n[nH]c1=S				< 30%				< 30%	< 30%	< 30%	50%	< 30%						
COc1ccc(O)c(-c2n[nH]c(=S)n2CC2OC(=O)c3ccccc32)c1 (configuration not stated)	1200 nM	3300 nM	900 nM	68%	2 µg/mL	2 µg/mL	64 µg/mL		47%				inactive					
Cc1ccccc1-c1n[nH]c(=S)n1CCc1ccc(OCc2ccccc2)cc1				< 30%					< 30%	47%	< 30%	< 30%		< 50%	< 50%	< 50%	< 50%	
Sc1nnc(-c2ccccc2)n1Cc1ccccc1	720 nM		1500 nM	< 30%	4 µg/mL	4 µg/mL							inactive					8000 nM
O=C1OC(Cn2c(-c3ccccc3-c3ccccc3)n[nH]c2=S)c2ccccc21 (configuration not stated)				< 30%					54%	30%	< 30%	34%		< 50%		< 50%		
S=c1[nH]nc(Cc2ccccc2)n1CCCc1ccccc1				< 30%				32%	63%	30%	< 30%	< 30%						
S=c1[nH]nc(-c2ccccc2)n1CCCCc1ccccc1	1200 nM	230 nM	430 nM	55%	2 µg/mL	4 µg/mL	64 µg/mL	50%	< 30%									
